14 compounds from ChEMBL document CHEMBL5532718, “Identification and Evaluation of Reversible Covalent Binders to Cys55 of Bfl-1 from a DNA-Encoded Chemical Library Screen” (ACS Med Chem Lett, 2024) can be followed below.

SMILES strings stand for the structures. pIC50, pKi: −log10 of the molar value.

A short description of data set [1]: Lipophilicity, logD of compound in octanol/water at pH 7.4 by shake-flask method. The class given is physicochemical.
The target of data set [2] is T1, Bcl-2-related protein A1 (Homo sapiens, UniProt Q16548).
T1 sequence (Q16548 whole entry): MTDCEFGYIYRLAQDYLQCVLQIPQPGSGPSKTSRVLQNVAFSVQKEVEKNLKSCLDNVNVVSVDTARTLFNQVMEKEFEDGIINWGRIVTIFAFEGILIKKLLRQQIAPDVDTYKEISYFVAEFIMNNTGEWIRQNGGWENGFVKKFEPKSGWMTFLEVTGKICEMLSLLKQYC
Description: Inhibition of N-terminal His6-tagged recombinant human Bfl-1 (1 to 151 residues) expressed in Escherichia coli BL21-Gold (DE3) using HyLite Fluor 647-labeled BIM peptide as substrate incubated for 120 mins by TR-FRET assay. In short, it runs like this: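 Bfl-1 binding read as displacement of a labeled BIM peptide probe in a TR-FRET assay, reported as IC50 in μM.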
In general terms: TR-FRET usually uses a lanthanide donor and a delayed reading to cut background.

In data set [3] the target is T1, Bcl-2-related protein A1. Put plainly: Binding affinity of N-terminal His6-tagged recombinant human Bfl-1 (1 to 151 residues) expressed in Escherichia coli BL21-Gold (DE3) assessed as inhibition constant by MS analysis.
Data set [4] deals with Induced myeloid leukemia cell differentiation protein Mcl-1 (Homo sapiens, UniProt Q07820). Description: Inhibition of Mcl-1 (unknown origin) incubated for 120 mins by TR-FRET assay.
For data set [5], the target named is Apoptosis regulator Bcl-2 (Homo sapiens, UniProt P10415). Put plainly: Inhibition of Bcl-2 (unknown origin) incubated for 120 mins by TR-FRET assay.
Data set [6] has as its target Bcl-2-like protein 1 (Homo sapiens, UniProt Q07817). Put plainly: Inhibition of Bcl-xl (unknown origin) incubated for 120 mins by TR-FRET assay.

Chain of Induced myeloid leukemia cell differentiation protein Mcl-1 (Q07820 whole entry): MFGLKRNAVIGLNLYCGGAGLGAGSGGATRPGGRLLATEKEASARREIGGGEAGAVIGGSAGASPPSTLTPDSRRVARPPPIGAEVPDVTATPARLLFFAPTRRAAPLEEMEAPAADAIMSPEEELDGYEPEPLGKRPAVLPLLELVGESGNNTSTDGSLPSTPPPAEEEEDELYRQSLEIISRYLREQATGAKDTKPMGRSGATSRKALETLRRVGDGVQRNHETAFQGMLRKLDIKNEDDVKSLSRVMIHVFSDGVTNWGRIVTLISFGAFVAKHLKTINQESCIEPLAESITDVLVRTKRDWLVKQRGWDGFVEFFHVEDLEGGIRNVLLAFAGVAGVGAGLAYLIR
Chain of Apoptosis regulator Bcl-2 (P10415 whole entry): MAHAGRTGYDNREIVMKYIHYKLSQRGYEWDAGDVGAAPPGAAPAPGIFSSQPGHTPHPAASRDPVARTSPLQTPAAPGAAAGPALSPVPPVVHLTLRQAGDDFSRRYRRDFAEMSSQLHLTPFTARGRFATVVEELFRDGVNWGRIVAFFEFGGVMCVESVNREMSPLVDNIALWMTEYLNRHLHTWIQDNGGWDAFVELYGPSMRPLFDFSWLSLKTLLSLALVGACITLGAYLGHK
Chain of Bcl-2-like protein 1 (Q07817 whole entry): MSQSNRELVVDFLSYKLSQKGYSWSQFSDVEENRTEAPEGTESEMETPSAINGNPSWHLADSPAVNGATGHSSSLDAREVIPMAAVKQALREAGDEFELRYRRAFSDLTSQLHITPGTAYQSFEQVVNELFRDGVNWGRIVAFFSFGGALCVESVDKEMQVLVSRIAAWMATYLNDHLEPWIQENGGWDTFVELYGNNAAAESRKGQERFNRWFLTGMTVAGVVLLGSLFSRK

Usually logD stands for the decadic logarithm of the distribution of all forms, ionised or not, between an organic phase and buffer at a given pH. A low value points to a more hydrophilic compound. The term pIC50 denotes the negative decadic logarithm of the IC50, by convention in mol/L. `CN(C)C(=O)[C@H](Cc1ccc(C(F)(F)F)cc1)NC(=O)/C(C#N)=C/c1ccccc1` displayed a logD in data set [1] of 3.9. The negative-log IC50 (pIC50) in data set [2] was less than 4.00.
The like results for `CP(C)(=O)c1ccccc1/C=C(\C#N)C(=O)NCC1(c2ccc(C(F)(F)F)cc2)CC1` were, in that order, 3 and 5.37.
Turning to `CP(C)(=O)c1ccccc1/C=C(\C#N)C(=O)NCCc1ccccc1`, in data set [1], the logD was 1.7. In data set [2], the pIC50 is less than 4.00.
The like results for `CN(C)C(=O)C(Cc1ccc(C(F)(F)F)cc1)NC(=O)/C(C#N)=C/c1ccccc1S(=O)(=O)N(C)C` (racemic) were, in that order, 3.2 and less than 4.00.
In data set [1], `CN(C)C(=O)[C@@H](Cc1ccc(C(F)(F)F)cc1)NC(=O)/C(C#N)=C/c1ccccc1P(C)(C)=O` showed a logD of 2.1. Besides, in data set [2], the pIC50 was less than 4.00.
For `CN(C)C(=O)[C@H](Cc1ccc(C(F)(F)F)cc1)NC(=O)/C(C#N)=C/c1ccc(P(C)(C)=O)cc1` the same measures were 2.1 and less than 4.00.
By pKi is commonly meant the Ki on a negative log10 scale, so that one unit is a factor of ten. For `CN(C)C(=O)[C@H](Cc1ccc(C(F)(F)F)cc1)NC(=O)/C(C#N)=C/c1ccccc1P(C)(C)=O`, the pKi in data set [3] was 5.27. Besides, the logD in data set [1] was determined as 2. Also, the pIC50 in data set [4] is less than 4.00; in data set [5] it was less than 4.00; in data set [6], less than 4.00; in data set [2], 4.54.
Turning to `CN(C)C(=O)[C@H](Cc1ccc(C(F)(F)F)cc1)NC(=O)/C(C#N)=C/c1ccccc1S(C)(=O)=O`, in data set [1], the pH-dependent lipophilicity (logD) is 2.6. Moreover, the pIC50 in data set [2] is less than 4.00.
For `CP(C)(=O)c1ccccc1/C=C(\C#N)C(=O)NCCc1ccc(Cl)cc1` the same measures were 2.3 and 4.27.
The like results for `CP(C)(=O)c1ccccc1/C=C(\C#N)C(=O)NCC1(c2ccccc2)CC1` were, in that order, 2 and 4.30.
With `CP(C)(=O)c1ccccc1/C=C(\C#N)C(=O)NCCc1ccc(C(F)(F)F)cc1`, the logD in data set [1] is 2.7. Also, the pIC50 in data set [2] was 4.64.
The compound `CP(C)(=O)c1ccccc1/C=C(\C#N)C(=O)NCCc1ccc(Cl)c(Cl)c1` came in with a logD in data set [1] of 1.9. Also, in data set [2], the pIC50 was 4.57.
In data set [1], `CN(C)C(=O)[C@H](Cc1ccc(C(F)(F)F)cc1)NC(=O)/C(C#N)=C/c1cccc(P(C)(C)=O)c1` registered a logD of 2.2. In data set [2], the pIC50 is less than 4.00.
For `CN(C)C(=O)c1ccccc1/C=C(\C#N)C(=O)NC(Cc1ccc(C(F)(F)F)cc1)C(=O)N(C)C` (racemic) the same measures were 2.2 and less than 4.00.
